# Measurements collected from several papers.
# Each line is one published result; the experiments were not run side by side.
# Organism: Candida albicans
# Read-out: microbial growth
# Method: broth dilution
SMILES,strain,time,MIC
N#CC(C#N)=C1SC(C(=O)c2ccc(Nc3cnccn3)cc2)=NN1c1ccccc1,ATCC10231,,100 µg/mL
Cc1ccc(-c2cc(-c3ccc(OCc4ccccc4)cc3)nc3c(N=Nc4ccc(F)cc4)c(N)nn23)cc1,ATCC10231,,62.5 µg/mL
C/C(=N\CCNCC/N=C(\C)c1c(O)c2ccccc2oc1=O)c1c(O)c2ccccc2oc1=O,,48 h,7.81 µg/mL
OC(Cn1cncn1)(Cn1cncn1)c1ccc(F)cc1F,ATCC90028,48 h,8 µg/mL
C#CCON=C1C=CC(=C(C#N)c2ccccc2)C=C1,ATCC10231,48 h,32 µg/mL
C/C(=N\C(=N)/N=C(\C)c1c(O)c2ccccc2oc1=O)c1c(O)c2ccccc2oc1=O,,48 h,31.2 µg/mL
CCn1c2ccccc2c2cc(CNC)ccc21,SN152,24 h,64 µg/mL
CC(=O)N1CCN(c2ccc(OCC3COC(Cn4ccnc4)(c4ccc(Cl)cc4Cl)O3)cc2)CC1 (centres unmarked),ATCC10231,48 h,8 µg/mL
CC(=O)C1=NN(c2ccc([N+](=O)[O-])cc2)C(=C(C#N)C(=O)c2ccc(Nc3cnccn3)cc2)S1,ATCC10231,,6.25 µg/mL
C/C(=N\C(=S)/N=C(\C)c1c(O)c2ccccc2oc1=O)c1c(O)c2ccccc2oc1=O,,48 h,3.9 µg/mL
Nc1nn2c(-c3ccc(Cl)cc3Cl)cc(-c3ccc(OCc4ccccc4)cc3)nc2c1N=Nc1ccc(F)cc1,ATCC10231,,62.5 µg/mL
COc1ccc(N2N=C(C(=O)c3ccc(Nc4cnccn4)cc3)SC2=C(C#N)C#N)cc1,ATCC10231,,12.5 µg/mL
C/C(=N\C(=O)/N=C(\C)c1c(O)c2ccccc2oc1=O)c1c(O)c2ccccc2oc1=O,,48 h,31.2 µg/mL
OC(Cn1cncn1)(Cn1cncn1)c1ccc(F)cc1F,SP3903,48 h,4 µM
CC(=O)N1CCN(c2ccc(OCC3COC(Cn4ccnc4)(c4ccc(Cl)cc4Cl)O3)cc2)CC1 (centres unmarked),,48 h,1.95 µg/mL
Cc1ccc(N=Nc2c(N)nn3c(-c4ccc(Cl)cc4Cl)cc(-c4ccc(OCc5ccccc5)cc4)nc23)cc1,ATCC10231,,31.3 µg/mL
C[C@@H]1[C@H](O)[C@@H](C)/C=C/C=C/C=C/C=C/C=C/C=C/C=C/[C@H](O[C@@H]2O[C@H](C)[C@@H](O)[C@H](N)[C@@H]2O)C[C@@H]2O[C@](O)(C[C@@H](O)C[C@@H](O)[C@H](O)CC[C@@H](O)C[C@@H](O)CC(=O)O[C@H]1C)C[C@H](O)[C@H]2C(=O)O,ATCC10231,48 h,2 µg/mL
O=C1/C(=C/c2ccc3ccccc3c2O)NC(=S)N1c1ccccc1,ATCC10 ATCC10231,,20 µg/mL
COc1ccc(N=Nc2c(N)nn3c(-c4ccc(C)cc4)cc(-c4ccc(OCc5ccccc5)cc4)nc23)cc1,ATCC10231,,62.5 µg/mL
CCON=C1C=CC(=C(C#N)c2ccccc2)C=C1,ATCC10231,48 h,256 µg/mL
OC(Cn1cncn1)(Cn1cncn1)c1ccc(F)cc1F,8,24 h,1 µg/mL
N#CC(=C1C=CC(=NOC(=O)c2ccccc2)C=C1)c1ccccc1,ATCC10231,48 h,256 µg/mL
C[C@@H]1[C@H](O)[C@@H](C)/C=C/C=C/C=C/C=C/C=C/C=C/C=C/[C@H](O[C@@H]2O[C@H](C)[C@@H](O)[C@H](N)[C@@H]2O)C[C@@H]2O[C@](O)(C[C@@H](O)C[C@@H](O)[C@H](O)CC[C@@H](O)C[C@@H](O)CC(=O)O[C@H]1C)C[C@H](O)[C@H]2C(=O)O,17546,48 h,< 0.25 µM
COc1ccc(N2N=C(C(C)=O)SC2=C(C#N)C(=O)c2ccc(Nc3cnccn3)cc2)cc1,ATCC10231,,25 µg/mL
Cc1ccc(N=Nc2c(N)nn3c(-c4ccco4)cc(-c4ccc(OCc5ccccc5)cc4)nc23)cc1,ATCC10231,,31.3 µg/mL
CC(=O)N1CCN(c2ccc(OCC3COC(Cn4ccnc4)(c4ccc(Cl)cc4Cl)O3)cc2)CC1 (centres unmarked),58288,48 h,16 µM
